Test results taken from paper PMC9926120 (The Journal of Biological Chemistry, 2022).
Values belong to the molecule of their own block, whether it stands above or below them.

B2: His-tagged scRev7 (S. cerevisiae Rev7) (natural protein)
chain: MNRWVEKWLRVYLKCYINLILFYRNVYPPQSFDYTTYQSFNLPQFVPINRHPALIDYIEELILDVLSKLTHVYRFSICIINKKNDLCIEKYVLDFSELQHVDKDDQIITETEVFDEFRSSLNSLIMHLEKLPKVNDDTITFEAVINAIELELGHKLDRNRRVDSLEEKAEIERDSNWVKCQEDENLPDNNGFQPPKIKLTSLVGSDVGPLIIHQFSEKLISGDDKILNGVYSQYEEGESIFGSLF

Legend:
MBP-scRev7 = target: T1, MBP-scRev7 (Saccharomyces cerevisiae, UniProt P38927); experiment: ITC of scRev3 peptides titrated into MBP-scRev7; type: binding, S. cerevisiae; settings: 25 °C, 50 mM Tris, 100 mM NaCl, pH 8.4, 300 μM peptide titrated into 30 μM MBP-scRev7 in 2.5 μl increments, Fig. S5C
T1 sequence (P38927 1-245): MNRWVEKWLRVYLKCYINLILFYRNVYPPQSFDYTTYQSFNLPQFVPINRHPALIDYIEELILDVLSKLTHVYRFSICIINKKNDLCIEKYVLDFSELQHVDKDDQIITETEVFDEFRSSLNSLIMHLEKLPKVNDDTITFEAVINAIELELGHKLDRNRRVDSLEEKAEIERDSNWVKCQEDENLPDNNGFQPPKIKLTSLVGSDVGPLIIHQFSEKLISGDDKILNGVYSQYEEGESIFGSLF

scRev7 [1] = experiment: SEC oligomeric state and stoichiometry; parameters: species or system S. cerevisiae; settings: 20 mM Tris, 100 mM NaCl, 2 mM EDTA, 1 mM DTT, pH 8
How it was run: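 scRev7 (MCS-1) co-expressed with scRev3 fragments or mutants (MCS-2) from pETDuet-1 in E. coli BL21(DE3); empty MCS-2 for apo-scRev7. Grown in 1L LB at 37 °C, induced with 1 mM IPTG at 20 °C overnight. Lysed by sonication in 20 mM sodium phosphate, 300 mM NaCl, 10 mM imidazole. Cobalt affinity, then Superdex 75 or 200 SEC with comparison of elution volumes.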

[2] = target: T2, scRev7 fused to the maltose binding protein (MBP-scRev7) (S. cerevisiae, UniProt P38927 1-245); experiment: ITC
T2 sequence: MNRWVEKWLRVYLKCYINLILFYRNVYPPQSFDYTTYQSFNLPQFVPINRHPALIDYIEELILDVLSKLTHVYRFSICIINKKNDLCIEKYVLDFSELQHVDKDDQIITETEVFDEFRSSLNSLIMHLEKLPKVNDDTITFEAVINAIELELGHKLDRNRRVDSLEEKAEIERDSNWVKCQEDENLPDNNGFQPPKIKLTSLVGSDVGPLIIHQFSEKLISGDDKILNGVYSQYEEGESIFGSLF

[3] = target: B2; experiment: AUC
scRev7 [4] = experiment: Y2H of scRev7 and scRev3 fragments; type: binding, S. cerevisiae; settings: scRev7-AD with scRev3 fragment-BD; yeast PJ694-A, 5 to 7 days at 30 °C
How it was run: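 GAL4 AD and BD fusions of scRev7 and scRev3 RBM1, RBM2 or RBM12 (WT or mutant), tested in both orientations. Cells were transformed with 2.0 ug of each vector and grown in -LW broth at 30 °C for 3 to 5 days. They were then pelleted, resuspended in sterile water to normalise OD, serially diluted, and plated on -LW and -AHLW. Controls were empty vectors (negative) and AD/BD-fused mouse Rev7 dimerization (positive).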

[5] = target: T3, truncated scRev3 fragment containing RBM2, but not RBM1 (residues 545-629) (S. cerevisiae, UniProt P14284 545-629); experiment: SEC
T3 sequence: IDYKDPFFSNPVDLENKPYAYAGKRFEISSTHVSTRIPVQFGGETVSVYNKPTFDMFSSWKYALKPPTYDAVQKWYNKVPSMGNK

[6] = target: T4, scRev3-RBM12 (residues 510-629), co-expressed with scRev7 (S. cerevisiae, UniProt P14284 510-629); experiment: AUC
T4 sequence: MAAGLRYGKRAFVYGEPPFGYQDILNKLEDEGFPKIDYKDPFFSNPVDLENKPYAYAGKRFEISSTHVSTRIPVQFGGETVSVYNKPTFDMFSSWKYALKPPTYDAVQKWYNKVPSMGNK

Molecule: scRev3-zipper: scRev3-zipper (residues 573–594), linker region preceding RBM2 (SSTHVSTRIPVQFGGETVSVYN)
binding (heat release) (MBP-scRev7): no heat release that would be consistent with binding

Molecule: scRev7/scRev3-RBM1: scRev7 co-expressed with scRev3-RBM1
SEC elution volume comparison (scRev7 [1]): elute at similar volumes

Molecule: scRev7/scRev3-RBM2: scRev7 co-expressed with scRev3-RBM2, 1:1 complex
SEC elution volume comparison (scRev7 [1]): elute at similar volumes

Molecule: apo-scRev7: scRev7 overexpressed alone (MCS-2 of pETDuet-1 empty)
SEC elution volume comparison (scRev7 [1]): elute at similar volumes

stoichiometry N [2]: 1
Molecule: KPTFDMFSSWKYALKPPTYDAVQKWYNKVPSMGNK [scRev3-RBM2 peptide (residues 595-629) used for ITC]

stoichiometry N [3]: 1
Molecule: KPTFDMFSSWKYALKPPTYDAVQKWYNKVPSMGNK (domain or fragment) [scRev3-RBM2 (residues 595-629), co-expressed with scRev7]

B1: scRev3-RBM12: scRev3-RBM12 (residues 510–629), longer scRev3 construct containing both RBMs (protein)
chain: MAAGLRYGKRAFVYGEPPFGYQDILNKLEDEGFPKIDYKDPFFSNPVDLENKPYAYAGKRFEISSTHVSTRIPVQFGGETVSVYNKPTFDMFSSWKYALKPPTYDAVQKWYNKVPSMGNK
growth on -AHLW plates (scRev7 [4]): yeast grew on plates lacking adenine, histidine, leucine, and tryptophan

Molecule: B2
stoichiometry N [5]: 1
stoichiometry N [6]: 2 scRev7 per scRev3-RBM12

stoichiometry N [2]: 1
Molecule: MAAGLRYGKRAFVYGEPPFGYQDILNKLEDEGFPK [scRev3-RBM1 peptide (residues 510-544) used for ITC]
